Our source for the IC50, inhibition and CI values is ChEMBL document CHEMBL4145462, “Nitrogen-containing ecdysteroid derivatives vs. multi-drug resistance in cancer: Preparation and antitumor activity of oximes, oxime ethers and a lactam” (Eur J Med Chem, 2018).

Structures are written as SMILES. Some results are limits rather than exact numbers.

T1 sequence (P08183 whole entry): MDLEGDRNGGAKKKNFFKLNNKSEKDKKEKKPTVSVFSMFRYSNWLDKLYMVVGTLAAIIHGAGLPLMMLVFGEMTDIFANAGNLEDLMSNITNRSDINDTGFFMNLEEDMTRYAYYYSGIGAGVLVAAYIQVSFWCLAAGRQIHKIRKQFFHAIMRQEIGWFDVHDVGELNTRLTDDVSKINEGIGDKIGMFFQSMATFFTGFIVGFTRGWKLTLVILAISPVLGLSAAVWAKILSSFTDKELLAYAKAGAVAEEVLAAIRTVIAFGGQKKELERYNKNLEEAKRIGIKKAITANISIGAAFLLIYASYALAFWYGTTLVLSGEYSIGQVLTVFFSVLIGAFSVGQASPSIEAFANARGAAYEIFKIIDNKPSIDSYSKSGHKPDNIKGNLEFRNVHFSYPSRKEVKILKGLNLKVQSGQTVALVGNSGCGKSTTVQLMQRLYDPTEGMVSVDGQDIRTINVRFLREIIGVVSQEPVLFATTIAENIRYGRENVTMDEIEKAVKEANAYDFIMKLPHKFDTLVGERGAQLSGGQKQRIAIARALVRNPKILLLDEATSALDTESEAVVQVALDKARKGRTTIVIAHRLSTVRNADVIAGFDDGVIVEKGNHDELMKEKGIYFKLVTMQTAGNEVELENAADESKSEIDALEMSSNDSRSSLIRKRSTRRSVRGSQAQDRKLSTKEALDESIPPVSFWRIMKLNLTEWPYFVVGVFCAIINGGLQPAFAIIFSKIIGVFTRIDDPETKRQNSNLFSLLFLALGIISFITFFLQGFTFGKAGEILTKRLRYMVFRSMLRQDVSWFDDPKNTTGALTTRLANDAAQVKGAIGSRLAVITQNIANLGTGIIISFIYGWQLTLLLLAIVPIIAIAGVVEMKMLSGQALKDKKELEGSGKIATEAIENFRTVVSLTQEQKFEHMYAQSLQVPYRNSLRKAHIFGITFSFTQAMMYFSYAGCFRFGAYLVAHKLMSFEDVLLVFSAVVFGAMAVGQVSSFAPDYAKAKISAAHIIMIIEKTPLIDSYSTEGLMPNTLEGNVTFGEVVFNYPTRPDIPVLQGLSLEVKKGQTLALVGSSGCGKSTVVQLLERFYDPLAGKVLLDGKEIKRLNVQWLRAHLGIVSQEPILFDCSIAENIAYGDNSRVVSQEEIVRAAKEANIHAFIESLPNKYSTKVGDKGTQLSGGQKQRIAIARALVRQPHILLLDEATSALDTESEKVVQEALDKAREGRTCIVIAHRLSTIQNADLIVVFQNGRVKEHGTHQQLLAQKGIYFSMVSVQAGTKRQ

In one data set the test system is HeLa. In words: Antiproliferative activity against human HeLa cells after 72 hrs by MTT assay. The data set is classed as functional, cell-based.
Conditions: not given
The essentials:
(§1)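 Cells grown in MEM with 10% FCS, 1% non-essential amino acids and 1% penicillin-streptomycin. Seeded at 5000 cells/well, exposed to 0.1–30.0 µM compound for 72 h. MTT (5 mg/ml solution) was then added for 4 h, formazan dissolved in DMSO, and absorbance read at 545 nm. Cisplatin served as positive control. IC50 came from sigmoidal dose–response fits (log inhibitor vs normalized response, variable slope).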
On the technique in general: Tetrazolium assays rely on reduction of a dye to a coloured formazan, in cell work by metabolically active cells.
As a reminder, the IC50 is the midpoint of a concentration-inhibition curve. Higher therefore signals weaker potency in that assay. On to `CO/N=C1\C=C2[C@H](CC[C@]3(C)[C@@H]([C@@]4(C)OC(C)(C)O[C@@H]4CCC(C)(C)O)CC[C@@]23O)[C@@]2(C)C[C@@H]3OC(C)(C)O[C@@H]3C[C@@H]12`, for which the IC50 is above 30 µM.

A further data set relates to SiHa. In words: Antiproliferative activity against human SiHa cells after 72 hrs by MTT assay.
Conditions: not given
The data set is classed as functional, cell-based. The essentials:
as §1
For the molecule `CO/N=C1\C=C2[C@H](CC[C@]3(C)[C@@H]([C@@]4(C)OC(C)(C)O[C@@H]4CCC(C)(C)O)CC[C@@]23O)[C@@]2(C)C[C@@H]3OC(C)(C)O[C@@H]3C[C@@H]12`, the IC50 is above 30 µM.

A further data set deals with MDA-MB-231. In words: Antiproliferative activity against human MDA-MB-231 cells after 72 hrs by MTT assay. The data set is classed as functional, cell-based. The following applies: MDA-MB-231, 72 h. The gist of the method:
as §1
In the case of `CO/N=C1\C=C2[C@H](CC[C@]3(C)[C@@H]([C@@]4(C)OC(C)(C)O[C@@H]4CCC(C)(C)O)CC[C@@]23O)[C@@]2(C)C[C@@H]3OC(C)(C)O[C@@H]3C[C@@H]12`, the IC50 is above 30 µM.

Another data set relates to MCF7. As to the kind of experiment: Antiproliferative activity against human MCF7 cells after 72 hrs by MTT assay. To be noted: MCF7, 72 h. It is filed as functional, cell-based. The gist of the method:
as §1
For `CO/N=C1\C=C2[C@H](CC[C@]3(C)[C@@H]([C@@]4(C)OC(C)(C)O[C@@H]4CCC(C)(C)O)CC[C@@]23O)[C@@]2(C)C[C@@H]3OC(C)(C)O[C@@H]3C[C@@H]12`, the IC50 was above 30 µM.

System in the next data set: not listed separately
As to the kind of experiment: Cytotoxicity against mouse L5178 cells after 48 hrs by MTT assay. It is filed as functional, cell-based. To be noted: L5178, 48 h. The essentials: (§2)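 Parental mouse lymphoma L5178 and the MDR line made by pHa MDR1/A retrovirus transfection, selected with 60 µg/L colchicine. Grown in McCoy's 5A with horse serum at 37°C, 5% CO2. 5 x 10^4 cells/well, serial compound dilutions, 48 h. MTT added to 0.5 mg/mL final for 4 h, then 10% SDS in 0.01 M HCl overnight, OD read at 540 and 630 nm. IC50 taken as median cytotoxic activity (Dm) from control lanes of checkerboard plates, n=2.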
In turn, `CO/N=C1\C=C2[C@H](CC[C@]3(C)[C@@H]([C@@]4(C)OC(C)(C)O[C@@H]4CCC(C)(C)O)CC[C@@]23O)[C@@]2(C)C[C@@H]3OC(C)(C)O[C@@H]3C[C@@H]12` showed an IC50 of 40.9 µM. This lies in the double-digit micromolar range.

System in another data set: not listed separately
As to the kind of experiment: Cytotoxicity against mouse L5178 cells expressing human ABCB1 after 48 hrs by MTT assay. It is filed as functional, cell-based. To be noted: L5178, 48 h. The gist of the method: as §2
As for `CO/N=C1\C=C2[C@H](CC[C@]3(C)[C@@H]([C@@]4(C)OC(C)(C)O[C@@H]4CCC(C)(C)O)CC[C@@]23O)[C@@]2(C)C[C@@H]3OC(C)(C)O[C@@H]3C[C@@H]12`, 55.1 µM corresponded to half-maximal inhibition (IC50).

Another data set deals with T1, ABCB1 (P-glycoprotein) (Homo sapiens, UniProt P08183). In words: Inhibition of human ABCB1 expressed in mouse L5178 cells assessed as increase in rhodamine-123 accumulation at 2 uM after 10 mins by flow cytometric analysis relative to control. The following applies: mouse L5178 cells expressing human ABCB1, probe rhodamine-123. The data set is classed as cell-based. The gist of the method:
(§3)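 Cells at 2 × 10^6/mL were preincubated 10 min with compound. Rhodamine 123 then added to 5.2 µM final, 20 min at 37 °C. Cells washed twice in PBS, resuspended and read by flow cytometry. Percent inhibition was scaled between MDR-cell accumulation (0%) and parental L5178 accumulation (100%). Controls: 100 nM tariquidar (positive) and 2% DMSO (negative).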
Background: Flow cytometry measures light scatter and fluorescence of single cells or particles in a stream.
As usually defined, the inhibition is the share of the control response that was lost under treatment. For `CO/N=C1\C=C2[C@H](CC[C@]3(C)[C@@H]([C@@]4(C)OC(C)(C)O[C@@H]4CCC(C)(C)O)CC[C@@]23O)[C@@]2(C)C[C@@H]3OC(C)(C)O[C@@H]3C[C@@H]12`, the inhibition at 10 min, 2 µM is 2.25%.

For the next data set, the target named is T1, ABCB1 (P-glycoprotein). As to the kind of experiment: Inhibition of human ABCB1 expressed in mouse L5178 cells assessed as increase in rhodamine-123 accumulation at 20 uM after 10 mins by flow cytometric analysis relative to control. The data set is classed as cell-based. The following applies: mouse L5178 cells expressing human ABCB1, probe rhodamine-123. The gist of the method: as §3
For the molecule `CO/N=C1\C=C2[C@H](CC[C@]3(C)[C@@H]([C@@]4(C)OC(C)(C)O[C@@H]4CCC(C)(C)O)CC[C@@]23O)[C@@]2(C)C[C@@H]3OC(C)(C)O[C@@H]3C[C@@H]12`, the inhibition at 10 min, 20 µM stood at 25.1%.

System in a further data set: not listed separately
As to the kind of experiment: Synergistic cytotoxicity against mouse L5178 cells assessed as combination index at ED50 using 150:1 test compound to doxorubicin ratio after 48 hrs by MTT-based checkerboard microplate method. The data set is classed as functional.
Conditions: not given
The gist of the method:
(§4)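 Checkerboard microplate combinations of compound with doxorubicin at constant molar ratios. 5 × 10^4 cells/well in McCoy's 5A, 48 h at 37°C, 5% CO2. MTT added to 0.5 mg/mL final for 4 h, SDS/HCl overnight, OD read at 540 and 630 nm. Combination indices derived per ratio for 50%, 75% and 90% growth inhibition by median-effect analysis.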
For `CO/N=C1\C=C2[C@H](CC[C@]3(C)[C@@H]([C@@]4(C)OC(C)(C)O[C@@H]4CCC(C)(C)O)CC[C@@]23O)[C@@]2(C)C[C@@H]3OC(C)(C)O[C@@H]3C[C@@H]12`, the CI is 1.06.

System in another data set: not listed separately
In words: Synergistic cytotoxicity against mouse L5178 cells expressing human ABCB1 assessed as combination index at ED50 using 15:1 test compound to doxorubicin ratio after 48 hrs by MTT-based checkerboard microplate method. It is filed as functional.
Conditions: not given
The essentials: as §4
Take `CO/N=C1\C=C2[C@H](CC[C@]3(C)[C@@H]([C@@]4(C)OC(C)(C)O[C@@H]4CCC(C)(C)O)CC[C@@]23O)[C@@]2(C)C[C@@H]3OC(C)(C)O[C@@H]3C[C@@H]12`: the CI worked out at 0.17.

System in a further data set: not listed separately
As to the kind of experiment: Synergistic cytotoxicity against mouse L5178 cells assessed as combination index at ED75 using 150:1 test compound to doxorubicin ratio after 48 hrs by MTT-based checkerboard microplate method. The data set is classed as functional.
Conditions: not given
The gist of the method: as §4
`CO/N=C1\C=C2[C@H](CC[C@]3(C)[C@@H]([C@@]4(C)OC(C)(C)O[C@@H]4CCC(C)(C)O)CC[C@@]23O)[C@@]2(C)C[C@@H]3OC(C)(C)O[C@@H]3C[C@@H]12`: the CI amounted to 0.79.

System in the next data set: not listed separately
As to the kind of experiment: Synergistic cytotoxicity against mouse L5178 cells assessed as combination index at ED90 using 150:1 test compound to doxorubicin ratio after 48 hrs by MTT-based checkerboard microplate method. It is filed as functional.
Conditions: not given
The essentials: as §4
On to `CO/N=C1\C=C2[C@H](CC[C@]3(C)[C@@H]([C@@]4(C)OC(C)(C)O[C@@H]4CCC(C)(C)O)CC[C@@]23O)[C@@]2(C)C[C@@H]3OC(C)(C)O[C@@H]3C[C@@H]12`, for which the CI turned out to be 0.62.

System in another data set: not listed separately
In words: Synergistic cytotoxicity against mouse L5178 cells expressing human ABCB1 assessed as combination index at ED75 using 15:1 test compound to doxorubicin ratio after 48 hrs by MTT-based checkerboard microplate method. It is filed as functional.
Conditions: not given
The gist of the method:
as §4
With `CO/N=C1\C=C2[C@H](CC[C@]3(C)[C@@H]([C@@]4(C)OC(C)(C)O[C@@H]4CCC(C)(C)O)CC[C@@]23O)[C@@]2(C)C[C@@H]3OC(C)(C)O[C@@H]3C[C@@H]12`, the CI was 0.16.

System in another data set: not listed separately
In words: Synergistic cytotoxicity against mouse L5178 cells expressing human ABCB1 assessed as combination index at ED90 using 15:1 test compound to doxorubicin ratio after 48 hrs by MTT-based checkerboard microplate method. It is filed as functional.
Conditions: not given
The gist of the method:
as §4
Turning to `CO/N=C1\C=C2[C@H](CC[C@]3(C)[C@@H]([C@@]4(C)OC(C)(C)O[C@@H]4CCC(C)(C)O)CC[C@@]23O)[C@@]2(C)C[C@@H]3OC(C)(C)O[C@@H]3C[C@@H]12`, the CI is reported as 0.16.

System in another data set: not listed separately
As to the kind of experiment: Synergistic cytotoxicity against mouse L5178 cells expressing human ABCB1 assessed as combination index at ED50 using 30:1 test compound to doxorubicin ratio after 48 hrs by MTT-based checkerboard microplate method. It is filed as functional.
Conditions: not given
The gist of the method:
as §4
For the molecule `CO/N=C1\C=C2[C@H](CC[C@]3(C)[C@@H]([C@@]4(C)OC(C)(C)O[C@@H]4CCC(C)(C)O)CC[C@@]23O)[C@@]2(C)C[C@@H]3OC(C)(C)O[C@@H]3C[C@@H]12`, the CI was found to be 0.19.

System in another data set: not listed separately
In words: Synergistic cytotoxicity against mouse L5178 cells expressing human ABCB1 assessed as combination index at ED75 using 30:1 test compound to doxorubicin ratio after 48 hrs by MTT-based checkerboard microplate method. It is filed as functional.
Conditions: not given
The essentials:
as §4
As for `CO/N=C1\C=C2[C@H](CC[C@]3(C)[C@@H]([C@@]4(C)OC(C)(C)O[C@@H]4CCC(C)(C)O)CC[C@@]23O)[C@@]2(C)C[C@@H]3OC(C)(C)O[C@@H]3C[C@@H]12`, the CI is recorded as 0.21.

System in a further data set: not listed separately
In words: Synergistic cytotoxicity against mouse L5178 cells expressing human ABCB1 assessed as combination index at ED90 using 30:1 test compound to doxorubicin ratio after 48 hrs by MTT-based checkerboard microplate method. It is filed as functional.
Conditions: not given
The essentials:
as §4
For `CO/N=C1\C=C2[C@H](CC[C@]3(C)[C@@H]([C@@]4(C)OC(C)(C)O[C@@H]4CCC(C)(C)O)CC[C@@]23O)[C@@]2(C)C[C@@H]3OC(C)(C)O[C@@H]3C[C@@H]12`, the CI is given as 0.24.
